Results taken from ChEMBL document CHEMBL1124216, “A novel class of potential central nervous system agents. 3-Phenyl-2-(1-piperazinyl)-5H-1-benzazepines” (1988).

Legend:
Format in all cases: functional
Mus musculus [1] = experiment: Antiexploratory activity (EXPL) of mice determined by an antimex activity meter, 50 mg/kg of dose was administered perorally; Potent inhibition; conditions: route oral
Mus musculus [2] = experiment: 3,4 -Dihydroxy phenylacetic acid (DOPAC) levels in mouse brain at 50 mg/kg dose.
Summary of the method: (§1)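 Male Std-ddY mice, 20-25 g, dosed orally with compound in 0.5% aqueous tragacanth. DOPAC was measured fluorometrically after purification by column chromatography on Sephadex G-10 and QAE-Sephadex. Brains from five mice per compound were pooled for each determination.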

Mus musculus [3] = experiment: Exploratory activity of mice determined by an antimex activity meter, 50 mg/kg of dose was administered perorally; conditions: Mus musculus, po
Summary of the method: (§2)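 Male Std-ddY mice (20-25 g), five per dose; compound in 0.5% aqueous tragacanth given orally. Two hours later each mouse placed in an Animex activity meter cage and locomotor activity counted for 3 min. Mean suppression expressed as percent inhibition of control; ED50 by Litchfield-Wilcoxon.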

Mus musculus [4] = experiment: The homovanillic acid (HVA) levels in mouse brain at 50 mg/kg of dose.
Summary of the method: (§3)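 Mice dosed orally in 0.5% aqueous tragacanth; brains of five mice per compound pooled. Homovanillic acid measured in brain extracts and reported as brain level.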

Mus musculus [5] = experiment: Exploratory activity of mice determined by an antimex activity meter, 10 mg/kg of dose was administered perorally; conditions: route oral
Mus musculus [6] = experiment: The homovanillic acid (HVA) levels in mouse brain at 10 mg/kg of dose.; summary of the method: as §3
Mus musculus [7] = experiment: Antiexploratory activity (EXPL) of mice determined by an antimex activity meter, 10 mg/kg of dose was administered perorally; Moderate inhibition (51-71%); conditions: route oral
Mus musculus [8] = experiment: 3,4 -Dihydroxy phenylacetic acid (DOPAC) levels in mouse brain at 10 mg/kg dose.; summary of the method: as §1
Canis familiaris [9] = experiment: Inhibition of apomorphine induced emesis in dogs at 1 mg/kg of dose.; conditions: Canis lupus familiaris
Summary of the method: (§4)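 Beagle dogs (10-15 kg), groups of three, given compound po in a gelatin capsule; 2 h later apomorphine hydrochloride 0.3 mg/kg sc. Vomiting counted for 1 h; mean inhibition as percent of control. ED50 is the dose giving 50% inhibition of emesis, by Litchfield-Wilcoxon.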

Mus musculus [10] = experiment: Antireserpine activity (RES) of mice after peroral administration of 100 mg/kg of compound; […]; conditions: route oral
Mus musculus [11] = experiment: Antitremorine activity(TRM) of mice after peroral administration of 100 mg/kg of compound; No inhibition; conditions: route oral
Mus musculus [12] = experiment: Antimaximal electroshock seizure (MES) activity in mice after peroral administration of 100 mg/kg of compound; 0/5; conditions: route oral
Mus musculus [13] = experiment: Antiexploratory activity (EXPL) of mice determined by an antimex activity meter, 100 mg/kg of dose was administered perorally; No inhibition; conditions: route oral
Mus musculus [14] = experiment: Antireserpine activity (RES) of mice after peroral administration of 100 mg/kg of compound; conditions: route oral
Mus musculus [15] = experiment: Antipentylene tetrazole activity was determined in mice when administered perorally; conditions: po
Summary of the method: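 Groups of five male Std-ddY mice received compound orally in 0.5% tragacanth, then pentylenetetrazole 175 mg/kg ip. Blockade of the tonic extensor component scored as anticonvulsant. ED50 was the dose protecting 50% of animals (Litchfield-Wilcoxon).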

Mus musculus [16] = experiment: Antimaximal electroshock seizure (MES) activity in mice after peroral administration of 100 mg/kg of compound; 4/5; conditions: route oral
Mus musculus [17] = experiment: Antimaximal electroshock seizure (MES) activity in mice after peroral administration of 10 mg/kg of compound; 0/5; conditions: route oral
Mus musculus [18] = experiment: Antitremorine activity(TRM) of mice after peroral administration of 100 mg/kg of compound; conditions: route oral
Mus musculus [19] = experiment: Antimaximal electroshock seizure activity was determined in mice when administered perorally; conditions: po
Mus musculus [20] = experiment: Antiexploratory activity (EXPL) of mice determined by an antimex activity meter, 100 mg/kg of dose was administered perorally; conditions: route oral
Mus musculus [21] = experiment: Antireserpine activity (RES) of mice after peroral administration of 100 mg/kg of compound; No inhibition; conditions: route oral
Mus musculus [22] = experiment: Antitremorine activity(TRM) of mice after peroral administration of 10 mg/kg of compound; Slight inhibition (31-50%); conditions: route oral
Mus musculus [23] = experiment: Antireserpine activity (RES) of mice after peroral administration of mg/kg of compound; Slight inhibition (31-50%)
Mus musculus [24] = experiment: Antiexploratory activity (EXPL) of mice determined by an antimex activity meter, mg/kg of dose was administered perorally; Slight inhibition (31-50%)
Mus musculus [25] = experiment: Antitremorine activity(TRM) of mice after peroral administration of mg/kg of compound; No inhibition
Mus musculus [26] = experiment: Antitremorine activity(TRM) of mice after peroral administration of 100 mg/kg of compound; Slight inhibition (31-50%); conditions: route oral
Mus musculus [27] = experiment: Exploratory activity of mice determined by an antimex activity meter, when administered perorally; conditions: po; summary of the method: as §2
Mus musculus [28] = experiment: Exploratory activity of mice determined by an antimex activity meter, 100 mg/kg of dose was administered perorally; conditions: route oral; summary of the method: as §2
Mus musculus [29] = experiment: Concentration of compound that causes ptosis in the mice when administered perorally; conditions: po
Summary of the method: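 Five male Std-ddY mice per group were dosed orally in 0.5% aqueous tragacanth. At 2 h, eyelid closure was scored macroscopically (8 open to 0 fully closed). Group mean scores formed a dose-response curve. ED50 was the dose reducing the mean score to 50%.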

Mus musculus [30] = experiment: Concentration of compound that causes catalepsy in the mice when administered perorally; conditions: po
Summary of the method: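 Male Std-ddY mice were dosed orally, vehicle 0.5% aqueous tragacanth. At 2 h, forepaws were placed on a rod 4.5 cm high. Failure to remove the paws within 30 s in three successive trials was scored cataleptic. ED50 was the dose giving catalepsy in 50% of mice (Litchfield-Wilcoxon).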

Rattus norvegicus = experiment: Inhibition of self-stimulation response in rats when administered perorally.; conditions: po
Summary of the method: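 Male Wistar HLA rats (300-400 g) with chronic electrodes in the lateral posterior hypothalamus, lever-pressing steadily at 50-100/min. Self-stimulation counted for 10 min before and 2 h after oral dosing. ED50 is the dose causing ≥50% rate inhibition in half the rats (Litchfield-Wilcoxon).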

Canis familiaris [31] = experiment: Inhibition of apomorphine induced emesis in dogs when administered perorally; conditions: Canis lupus familiaris, po; summary of the method: as §4
Mus musculus [32] = experiment: Inhibition of conditioned avoidance response in mice when administered perorally; conditions: po
Summary of the method: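 One-way active avoidance in male Std-ddY mice in a dark/light two-compartment box. Mice trained to move to the lit side on a warning stimulus to escape floor shock; groups of 10 avoiding at >80% in 10 trials. Compound po in 0.5% tragacanth. ED50 is the dose halving avoidance rate (Litchfield-Wilcoxon).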

Mus musculus [33] = experiment: Antiexploratory activity (EXPL) of mice determined by an antimex activity meter, 100 mg/kg of dose was administered perorally; potent inhibition; conditions: route oral
Mus musculus [34] = experiment: Antireserpine activity(RES) of mice after peroral administration of 50 mg/kg of compound; No inhibition; conditions: route oral
Mus musculus [35] = experiment: Antiexploratory activity (EXPL) of mice determined by an antimex activity meter, 50 mg/kg of dose was administered perorally; Slight inhibition (31-50%); conditions: route oral

## Fc1ccc(C2=CCc3ccccc3N=C2N2CCN(C3CCCCC3)CC2)cc1.O=C(O)/C=C/C(=O)O
Mus musculus [1]
  inhibition in vivo at 50 mg/kg: > 71%
Mus musculus [2]
  Control: 334%
Mus musculus [3]
  inhibition in vivo at 50 mg/kg: 84.6%
Mus musculus [4]
  Control: 343%
Mus musculus [5]
  inhibition in vivo at 10 mg/kg: 61.4%
Mus musculus [6]
  Control: 295%
Mus musculus [7]
  inhibition in vivo at 10 mg/kg: 51%
Mus musculus [8]
  Control: 244%
Canis familiaris [9]
  inhibition in vivo at 1 mg/kg: 46%

## CN1CCN(C2=Nc3ccccc3CC=C2c2cccnc2)CC1
Mus musculus [10]
  inhibition in vivo at 100 mg/kg: > 71%
Mus musculus [11]
  inhibition in vivo at 100 mg/kg: < 30%
Mus musculus [12]
  Activity: 0
Mus musculus [13]
  inhibition in vivo at 100 mg/kg: < 30%

## CN1CCN(C2=Nc3ccc(Cl)cc3CC=C2c2ccccc2)CC1.Cl.Cl
Mus musculus [14]
  inhibition in vivo at 100 mg/kg: < 30%
Mus musculus [15]
  ED50: 42.9 mg/kg
Mus musculus [16]
  Activity: 4
Mus musculus [17]
  Activity: 0
Mus musculus [18]
  inhibition in vivo at 100 mg/kg: > 71%
Mus musculus [19]
  ED50: 89.4 mg/kg
Mus musculus [20]
  inhibition in vivo at 100 mg/kg: < 30%

## CCN1CCN(C2=Nc3ccc(Cl)cc3CC=C2c2ccccc2)CC1.Cl.Cl
Mus musculus [21]
  inhibition in vivo at 100 mg/kg: < 30%
Mus musculus [15]
  ED50: 34.7 mg/kg
Mus musculus [16]
  Activity: 4
Mus musculus [17]
  Activity: 0
Mus musculus [18]
  inhibition in vivo at 100 mg/kg: > 71%
Mus musculus [22]
  inhibition in vivo at 10 mg/kg: 31%
Mus musculus [13]
  inhibition in vivo at 100 mg/kg: < 30%
Mus musculus [19]
  ED50: 93.1 mg/kg

## Cl.Cl.OCCN1CCN(C2=Nc3ccccc3CC=C2c2ccccc2)CC1
Mus musculus [12]
  Activity: 0
Mus musculus [23]
  Inhibition: 31%
Mus musculus [24]
  Inhibition: 31%
Mus musculus [25]
  Inhibition: <30%
Mus musculus [19]
  ED50: > 100 mg/kg

## Cl.Cl.OCCN1CCN(C2=Nc3ccccc3CC=C2c2ccc(Cl)cc2)CC1
Mus musculus [2]
  Control: 289%
Mus musculus [26]
  inhibition in vivo at 100 mg/kg: 31%
Mus musculus [21]
  inhibition in vivo at 100 mg/kg: < 30%
Mus musculus [27]
  ED50: 73.1 mg/kg
Mus musculus [12]
  Activity: 0
Mus musculus [28]
  inhibition in vivo at 100 mg/kg: 57.3%
Mus musculus [29]
  ED50: 88.7 mg/kg
Mus musculus [4]
  Control: 382%
Mus musculus [5]
  inhibition in vivo at 10 mg/kg: 40.8%
Mus musculus [6]
  Control: 265%
Mus musculus [8]
  Control: 186%
Mus musculus [30]
  ED50: 66.8 mg/kg
Rattus norvegicus
  ED50: 25.4 mg/kg
Canis familiaris [31]
  ED50: 0.19 mg/kg
Mus musculus [32]
  ED50: 38.1 mg/kg
Canis familiaris [9]
  inhibition in vivo at 1 mg/kg: 95.5%
Mus musculus [33]
  inhibition in vivo at 100 mg/kg: > 71%

## Cl.Cl.OCCN1CCN(C2=Nc3ccccc3CC=C2c2ccc(Br)cc2)CC1
Mus musculus [2]
  Control: 291%
Mus musculus [11]
  inhibition in vivo at 100 mg/kg: < 30%
Mus musculus [34]
  inhibition in vivo at 50 mg/kg: < 30%
Mus musculus [12]
  Activity: 0
Mus musculus [35]
  inhibition in vivo at 50 mg/kg: 31%
Mus musculus [3]
  inhibition in vivo at 50 mg/kg: 36.1%
Mus musculus [4]
  Control: 335%
Mus musculus [5]
  inhibition in vivo at 10 mg/kg: 31.9%
Mus musculus [6]
  Control: 181%
Mus musculus [8]
  Control: 106%
Canis familiaris [9]
  inhibition in vivo at 1 mg/kg: 72.5%
